Laboratory results: ChEMBL document CHEMBL3616447, “Identification of novel PARP-1 inhibitors: Drug design, synthesis and biological evaluation” (Bioorg Med Chem Lett, 2015)
pIC50: −log10 of the molar value.

How the values were obtained:
[1] = biological target: Poly [ADP-ribose] polymerase 1 (Homo sapiens, UniProt P09874); experiment: Inhibition of PARP1 (unknown origin)
MCF7 = experiment: Anticancer activity against human MCF7 cells after 96 hrs by MTT assay; format: functional; details: MCF7, 96 h
Procedure, shortened: (§1)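 Human breast cancer lines: MCF-7 (wild type) and MDA-MB-436 (naturally carrying BRCA1 mutations, BRCA1-deficient). Cytotoxicity reported as CC50 in μM.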

[2] = Anticancer activity against human BRCA1-deficient MDA-MB-436 cells after 96 hrs by MTT assay; format: functional; details: MDA-MB-436, 96 h; procedure, shortened: as §1

Poly [ADP-ribose] polymerase 1, sequence (P09874 whole entry): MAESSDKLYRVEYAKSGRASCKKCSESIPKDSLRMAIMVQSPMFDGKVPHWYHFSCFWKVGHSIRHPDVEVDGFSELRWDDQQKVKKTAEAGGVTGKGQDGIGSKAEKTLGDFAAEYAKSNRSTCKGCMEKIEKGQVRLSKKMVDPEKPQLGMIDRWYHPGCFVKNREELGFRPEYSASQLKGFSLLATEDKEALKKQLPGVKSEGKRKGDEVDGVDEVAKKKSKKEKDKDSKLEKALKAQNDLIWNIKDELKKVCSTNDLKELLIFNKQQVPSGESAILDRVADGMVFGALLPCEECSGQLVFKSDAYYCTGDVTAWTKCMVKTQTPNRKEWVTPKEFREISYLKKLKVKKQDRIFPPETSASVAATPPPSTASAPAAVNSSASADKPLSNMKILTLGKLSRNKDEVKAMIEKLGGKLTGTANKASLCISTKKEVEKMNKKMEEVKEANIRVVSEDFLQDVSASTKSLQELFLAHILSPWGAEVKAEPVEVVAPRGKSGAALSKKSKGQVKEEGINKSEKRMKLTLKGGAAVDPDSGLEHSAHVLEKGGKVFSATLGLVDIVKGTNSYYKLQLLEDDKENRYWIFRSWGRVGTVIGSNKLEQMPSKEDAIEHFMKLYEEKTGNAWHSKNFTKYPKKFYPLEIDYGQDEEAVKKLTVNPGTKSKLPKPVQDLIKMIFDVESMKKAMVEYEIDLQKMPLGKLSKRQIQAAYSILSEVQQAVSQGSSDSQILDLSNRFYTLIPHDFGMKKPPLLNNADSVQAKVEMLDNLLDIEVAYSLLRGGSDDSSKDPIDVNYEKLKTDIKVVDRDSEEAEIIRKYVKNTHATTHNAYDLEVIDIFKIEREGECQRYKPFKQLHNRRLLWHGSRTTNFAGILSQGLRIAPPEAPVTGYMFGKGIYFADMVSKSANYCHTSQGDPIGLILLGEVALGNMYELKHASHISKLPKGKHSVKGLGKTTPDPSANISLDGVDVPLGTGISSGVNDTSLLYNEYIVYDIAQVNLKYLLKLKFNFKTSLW

pIC50 [1]	SMILES	CC50 (MCF7) [µM]	CC50 [2] [µM]
5.57	CNCc1ccc(-c2[nH]c3cccc4c3c2C(=O)NNC4=O)cc1	83.1	11.3
–	CCCNCc1ccc(-c2[nH]c3cccc4c3c2C(=O)NNC4=O)cc1	101	–
4.95	CC(C)NCc1ccc(-c2[nH]c3cccc4c3c2C(=O)NNC4=O)cc1	40.7	55.7
6.60	CCCCNCc1ccc(-c2[nH]c3cccc4c3c2C(=O)NNC4=O)cc1	18	18.9
8.18	CNCc1ccc(-c2[nH]c3cc(F)cc4c3c2C(=O)NNC4=O)cc1	65.3	56.2
8.46	CCCNCc1ccc(-c2[nH]c3cc(F)cc4c3c2C(=O)NNC4=O)cc1	25.9	5.45
8.62	CCCCNCc1ccc(-c2[nH]c3cc(F)cc4c3c2C(=O)NNC4=O)cc1	–	114
–	CNCc1ccc(-c2cc3c4c(c[nH]c4c2)C(=O)NNC3=O)cc1	1240	–
6.86	CCCNCc1ccc(-c2cc3c4c(c[nH]c4c2)C(=O)NNC3=O)cc1	5560	112
6.33	CC(C)NCc1ccc(-c2cc3c4c(c[nH]c4c2)C(=O)NNC3=O)cc1	1920	105
7.45	CCCCNCc1ccc(-c2cc3c4c(c[nH]c4c2)C(=O)NNC3=O)cc1	237	68.8
–	CNCc1ccc(-c2[nH]c3cc(F)cc4c3c2CCNC4=O)cc1 [RUCAPARIB]	19.5	3
